Results as given in ChEMBL document CHEMBL5385911, “Exploring the Dispersion and Electrostatic Components in Arene-Arene Interactions between Ligands and G4 DNA to Develop G4-Ligands” (J Med Chem, 2024).
Converted amounts (≈) assume the structure as drawn. Values belong to the compound of their own block, whether it stands above or below them. The source made the active and inactive calls. No cut-off for these calls is given here.

Experiments:
[1] = Solubility of the compound at pH 7.4; type: physicochemical; settings: buffer
[2] = Stabilization of double stranded PEPu24T mut DNA (unknown origin) assessed as inhibition of Taq DNA polymerase activity by measuring reduction in full length DNA product at 6 uM pretreated for 10 mins followed by incubation with dNTPs for 15 mins by PAGE analysis; settings: time 25.0 min
Method in brief: (§1)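 Non-G4 control template: TET-labelled 25 nt primer (1 μM final) annealed to mutated PEPu24T mut (1.25 μM final) in 100 mM KCl. 40 nM template, Taq buffer pH 8.8, 25 mM MgCl2, 0.05 U Taq. Compound on ice 10 min, then 100 μM dNTPs at 37 °C 15 min. Denaturing PAGE; full-length product as % of no-compound sample.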

Quadruplex DNA [3] = assay: Stabilization of 5'-FAM and 3'-TAMRA labelled c-Myc G4-quadruplex Pu24T DNA (unknown origin) assessed as increase in thermal stability of DNA structure at 5 to 40 equiv. by FRET melting assay; settings: dose 5-40 equiv
Quadruplex DNA [4] = assay: Stabilization of fluorescently labelled c-Myc G4-quadruplex Pu22 DNA (unknown origin) assessed as increase in thermal stability of DNA structure at 40 equiv. by FRET melting assay; type: nucleic-acid assay
Method in brief: (§2)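 Pu22 (FAM/TAMRA, 0.2 μM), folded in 10 mM lithium cacodylate pH 7.4, 2 mM KCl, 98 mM LiCl. Ligand at 5, 10, 25 or 40 equivalents. Heated 10–95 °C; donor emission at 516 nm (excitation 492 nm) normalized. Tm taken at 0.5 normalized emission; ΔTm is Tm with ligand minus Tm without ligand. Duplicate wells.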

dsDNA = assay: Binding affinity to 5'-Cy5-labelled double stranded DNA ds26 (unknown origin) by microscale thermophoresis analysis; type: nucleic-acid assay
Method in brief: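 Cy5-labelled DNA held at 25 nM, folded in 10 mM phosphate, 100 mM KCl, pH 7.4 (95 °C 5 min, cooled to room temperature). Ligand in 16 1:3 dilutions in 10 mM phosphate pH 7.4, 100 mM KCl, 0.05% Tween20. Capillary fluorescence read at 20% LED power; change in fluorescence versus ligand concentration fitted by nonlinear equation for binding constant.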

Quadruplex DNA [5] = assay: Stabilization of fluorescently labelled G4-quadruplex Bcl2 DNA (unknown origin) assessed as increase in thermal stability of DNA structure at 5 uM by FRET melting assay; type: nucleic-acid assay
Method in brief: (§3)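 0.2 μM FAM/TAMRA dual-labelled oligonucleotide, prefolded in 10 mM lithium cacodylate pH 7.4, 10 mM KCl, 90 mM LiCl (95 °C 10 min, then ≥1 h cold). Ligand added and sample heated from 10 to 95 °C; donor emission at 516 nm (excitation 492 nm) normalized. Tm taken at 0.5 normalized emission; ΔTm is Tm with ligand minus Tm without ligand. Duplicate wells.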

Quadruplex DNA [6] = assay: Binding affinity to c-Myc G4-quadruplex Pu22 DNA (unknown origin) at 0.7 equivalent by NMR titration analysis; type: nucleic-acid assay; settings: dose 0.7 equiv
Method in brief: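 Pu22 folded at 100 μM in 10 mM potassium phosphate pH 7.4, 35 mM KCl (95 °C 10 min, cooled overnight). 10% D2O added, giving 90 μM DNA. Compound added stepwise in increasing equivalents. 1D 1H spectra with excitation sculpting, 256 scans, 298 K, 850 MHz.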

THP-1 = assay: Cytotoxicity against human THP-1 cells assessed as reduction in cell viability at <50 uM; type: toxicity, cell-based; settings: thp-1, 50 µM
Quadruplex DNA [7] = assay: Stabilization of fluorescently labelled G4-quadruplex Tba DNA (unknown origin) assessed as increase in thermal stability of DNA structure at 5 uM by FRET melting assay; type: nucleic-acid assay; method in brief: as §3
Quadruplex DNA [8] = assay: Stabilization of fluorescently labelled G4-quadruplex 25Ceb DNA (unknown origin) assessed as increase in thermal stability of DNA structure at 5 uM by FRET melting assay; type: nucleic-acid assay; method in brief: as §3
Quadruplex DNA [9] = assay: Stabilization of G4-quadruplex DNA in human HeLa cells assessed as increase in BG4-positive cell nuclei at 20 uM incubated for 24 hrs by immunofluorescence microscopy; type: functional, cell-based
Method in brief: (§4)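 HeLa cells (60,000 on coverslips) treated 24 h. Cells fixed in 2% paraformaldehyde, permeabilized in 0.1% Triton X-100, blocked in 2% milk. Stained with BG4–FLAG (1/3000), rabbit anti-FLAG, then Alexa594 anti-rabbit, each 1 h at 37 °C; nuclei stained with DAPI. BG4 foci per nucleus counted, 90–166 cells per condition. Welch-corrected t tests on ln-transformed data; mean ± 2SD shown.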

Quadruplex DNA [10] = assay: Stabilization of fluorescently labelled G4-quadruplex Bom17 DNA (unknown origin) assessed as increase in thermal stability of DNA structure at 5 uM by FRET melting assay; type: nucleic-acid assay; method in brief: as §3
Quadruplex DNA [11] = assay: Stabilization of fluorescently labelled G4-quadruplex 21G DNA (unknown origin) assessed as increase in thermal stability of DNA structure at 5 uM by FRET melting assay; type: nucleic-acid assay; method in brief: as §3
Quadruplex DNA [12] = assay: Stabilization of fluorescently labelled c-Myc G4-quadruplex Pu22 DNA (unknown origin) assessed as increase in thermal stability of DNA structure at 5 uM in presence of double stranded competitor DNA ds26 by FRET melting assay; type: nucleic-acid assay
Method in brief: (§5)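 Competition melting: 0.2 μM labelled Pu22 in 10 mM lithium cacodylate pH 7.4, 2 mM KCl, 98 mM LiCl, with ligand plus 0–100 equivalents of ds26 duplex competitor. Heated 10–95 °C; FAM emission normalized. Tm taken at 0.5 normalized emission; ΔTm is Tm with ligand minus Tm without ligand. SD of at least six independent experiments.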

Quadruplex DNA [13] = assay: Stabilization of fluorescently labelled G4-quadruplex c-KIT2 DNA (unknown origin) assessed as increase in thermal stability of DNA structure at 5 uM by FRET melting assay; type: nucleic-acid assay; method in brief: as §3
Quadruplex DNA [14] = assay: Binding affinity to c-Myc G4-quadruplex Pu22 DNA (unknown origin) assessed as change in entropy by isothermal titration calorimetry; type: nucleic-acid assay
Method in brief: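 Reverse titration: cell holds 20 μM ligand, syringe 120 μM prefolded G4 DNA, 20 injections in 10 mM potassium phosphate, 100 mM KCl, pH 7.4, at 19 °C. First injection 0.5 μL, then 2 μL, 120 s spacing, 1000 rpm, high-feedback mode. Data fitted to one-site binding model.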

Quadruplex DNA [15] = assay: Stabilization of G4-quadruplex PEPu24T DNA (unknown origin) assessed as inhibition of Taq DNA polymerase activity by measuring reduction in full length DNA product at 1.2 uM pretreated for 10 mins followed by incubation with dNTPs for 15 mins by PAGE analysis; type: nucleic-acid assay; settings: time 25.0 min
Method in brief: (§6)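 Template made by annealing TET-labelled 25 nt primer (1 μM final) to PEPu24T (1.25 μM final) in 100 mM KCl. Reaction: 40 nM template, Taq buffer pH 8.8 with 50 mM KCl, 25 mM MgCl2, 0.05 U Taq. Compound preincubated on ice 10 min; dNTPs (100 μM) added, 37 °C 15 min. Denaturing 12% urea/formamide PAGE; full-length product expressed as % of no-compound sample; SD of ≥2 independent experiments.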

Quadruplex DNA [16] = assay: Stabilization of G4-quadruplex PEPu24T DNA (unknown origin) assessed as inhibition of Taq DNA polymerase activity by measuring reduction in full length DNA product at 0.048 to 6 uM pretreated for 10 mins followed by incubation with dNTPs for 15 mins by PAGE analysis; type: nucleic-acid assay; settings: dose 0.048-6 µM, time 25.0 min; method in brief: as §6
Quadruplex DNA [17] = assay: Stabilization of fluorescently labelled c-Myc G4-quadruplex Pu22 DNA (unknown origin) assessed as increase in thermal stability of DNA structure at 5 to 40 equiv. by FRET melting assay; type: nucleic-acid assay; settings: dose 5-40 equiv; method in brief: as §2
Quadruplex DNA [18] = assay: Stabilization of fluorescently labelled G4-quadruplex 21G DNA (unknown origin) assessed as increase in thermal stability of DNA structure at 2 uM by FRET melting assay; type: nucleic-acid assay; method in brief: as §3
Quadruplex DNA [19] = assay: Stabilization of fluorescently labelled G4-quadruplex Tba DNA (unknown origin) assessed as increase in thermal stability of DNA structure at 2 uM by FRET melting assay; type: nucleic-acid assay; method in brief: as §3
Quadruplex DNA [20] = assay: Stabilization of fluorescently labelled G4-quadruplex Bcl2 DNA (unknown origin) assessed as increase in thermal stability of DNA structure at 2 uM by FRET melting assay; type: nucleic-acid assay; method in brief: as §3
Quadruplex DNA [21] = assay: Stabilization of G4-quadruplex PEPu24T DNA (unknown origin) assessed as inhibition of Taq DNA polymerase activity by measuring reduction in full length DNA product at 0.048 uM pretreated for 10 mins followed by incubation with dNTPs for 15 mins by PAGE analysis; type: nucleic-acid assay; settings: time 25.0 min; method in brief: as §6
Quadruplex DNA [22] = assay: Stabilization of fluorescently labelled G4-quadruplex c-KIT2 DNA (unknown origin) assessed as increase in thermal stability of DNA structure at 2 uM by FRET melting assay; type: nucleic-acid assay; method in brief: as §3
Quadruplex DNA [23] = assay: Stabilization of fluorescently labelled c-Myc G4-quadruplex Pu22 DNA (unknown origin) assessed as increase in thermal stability of DNA structure at 2 uM in presence of double stranded competitor DNA ds26 by FRET melting assay; type: nucleic-acid assay; method in brief: as §5
Quadruplex DNA [24] = assay: Stabilization of G4-quadruplex DNA in human HeLa cells assessed as increase in BG4-positive cell nuclei at 1 to 2 uM incubated for 24 hrs by immunofluorescence microscopy; type: functional, cell-based; settings: dose 1-2 µM; method in brief: as §4
Quadruplex DNA [25] = assay: Stabilization of fluorescently labelled G4-quadruplex 25Ceb DNA (unknown origin) assessed as increase in thermal stability of DNA structure at 2 uM by FRET melting assay; type: nucleic-acid assay; method in brief: as §3
Quadruplex DNA [26] = assay: Stabilization of fluorescently labelled G4-quadruplex Bom17 DNA (unknown origin) assessed as increase in thermal stability of DNA structure at 2 uM by FRET melting assay; type: nucleic-acid assay; method in brief: as §3
[27] = Stabilization of double stranded PEPu24T mut DNA (unknown origin) assessed as inhibition of Taq DNA polymerase activity by measuring reduction in full length DNA product at >4 uM pretreated for 10 mins followed by incubation with dNTPs for 15 mins by PAGE analysis; settings: time 25.0 min; method in brief: as §1
Quadruplex DNA [28] = assay: Stabilization of G4-quadruplex PEPu24T DNA (unknown origin) assessed as inhibition of Taq DNA polymerase activity by measuring reduction in full length DNA product at 0.24 uM pretreated for 10 mins followed by incubation with dNTPs for 15 mins by PAGE analysis; type: nucleic-acid assay; settings: time 25.0 min; method in brief: as §6

Compound: Cc1ccc2nc(Nc3nc(C)cc(C)n3)nc(C)c2c1
solubility [1]: 134 µM (≈ 37.4 µg/mL)
Activity [2]: inactive

Compound: COc1ccc2nc(Nc3nc(C)cc(NCCCN(C)C)n3)nc(C)c2c1
solubility [1]: 858 µM (≈ 327 µg/mL)
Activity (Quadruplex DNA [3]): Active
Activity [2]: inactive
Activity (Quadruplex DNA [4]): Active

Compound: Cc1cc(C)c2nc(Nc3nc(C)cc(C)n3)nc(C)c2c1
solubility [1]: 134 µM (≈ 39.3 µg/mL)
Activity (dsDNA): inactive
Activity (Quadruplex DNA [5]): Active
Activity [2]: inactive
Activity (Quadruplex DNA [6]): Active
Activity (THP-1): Non-Toxic
Activity (Quadruplex DNA [7]): inactive
Activity (Quadruplex DNA [8]): Active
Activity (Quadruplex DNA [9]): Active
Activity (Quadruplex DNA [10]): Active
Activity (Quadruplex DNA [11]): Active
Activity (Quadruplex DNA [12]): Active
Activity (Quadruplex DNA [13]): Active
-TdeltaS (Quadruplex DNA [14]): 3.2 kcal/mol
inhibition (Quadruplex DNA [15]): 50%

Compound: Cc1cc(C)nc(Nc2nc(C)c3cc(Cl)ccc3n2)n1
Activity [2]: inactive

More lines, main results first:

Activity (Quadruplex DNA [3]): Active
Activity [2]: inactive
Activity (Quadruplex DNA [16]): Active
Activity (Quadruplex DNA [17]): Active
Compound: Cc1cc(NCCCN(C)C)nc(Nc2nc3cc(Cl)c(Cl)cc3nc2C)n1

solubility [1]: 858 µM (≈ 326 µg/mL)
Activity (Quadruplex DNA [3]): Active
Activity (Quadruplex DNA [18]): Active
Activity (Quadruplex DNA [19]): inactive
Activity (Quadruplex DNA [20]): Active
Activity (dsDNA): inactive
inhibition (Quadruplex DNA [21]): 50%
Activity (Quadruplex DNA [6]): Active
Activity (Quadruplex DNA [22]): Active
Activity (Quadruplex DNA [23]): Active
Activity (Quadruplex DNA [25]): Active
Activity (Quadruplex DNA [26]): Active
Activity [27]: Active
-TdeltaS (Quadruplex DNA [14]): 1.85 kcal/mol
inhibition (Quadruplex DNA [28]): 100%
Compound: Cc1cc(C)c2nc(Nc3nc(C)cc(NCCCN(C)C)n3)nc(C)c2c1
Activity (Quadruplex DNA [24]): Active

Activity (Quadruplex DNA [3]): Active
Activity [2]: inactive
Activity (Quadruplex DNA [16]): Active
Activity (Quadruplex DNA [17]): inactive
Compound: Cc1cc(NCCCN(C)C)nc(Nc2cnc3ccccc3n2)n1

solubility [1]: 858 µM (≈ 331 µg/mL)
Activity (Quadruplex DNA [3]): Active
Activity [2]: inactive
Activity (Quadruplex DNA [4]): Active
Compound: Cc1cc(NCCCN(C)C)nc(Nc2nc(C)c3cc(Cl)ccc3n2)n1
